Measured values as given in ChEMBL document CHEMBL4145683, “Total Synthesis and Structure-Activity Relationships Study of Odilorhabdins, a New Class of Peptides Showing Potent Antibacterial Activity” (J Med Chem, 2018).
In brackets after ≈: the same amount, converted by molar mass. Non-standard residues stand in square brackets, D forms with d. Residues, ends and D or L forms follow the SMILES beside them. *: point of attachment. Dab(3S-OH) = NC[C@H](O)[C@H](N)C(=O)O; ΔZArg = N=C(N)NCC/C=C(\N)C(=O)O; dOrn = NCCC[C@@H](N)C(=O)O; Abu = CC[C@H](N)C(=O)O; NH(CH2)4NH2 = NCCCCN*

Columns and labels:
[1] = system: Escherichia coli; experiment: microbe, parasite or virus in culture; conditions: ATCC 25922
[2] = system: Escherichia coli; experiment: Inhibition of bacterial protein synthesis in cell-free Escherichia coli incubated for 1 hr and measured for every 20 mins by bacterial cell-free transcription-translation assay; assay type: functional
Outline: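 E. coli cell-free coupled transcription-translation used a GFP gene in pEXP5-CT as template, started with 1 μg plasmid in 50 μL reactions. Feed buffer was added at 30 min, with incubation at 30 °C. Fluorescence (ex 475/em 520 nm) was read every 20 min. IC50 was taken at 1 h after feed addition from a four-parameter log(inhibitor)–response fit. Duplicates.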

[3] = system: Klebsiella pneumoniae; experiment: Antimicrobial activity against Klebsiella pneumoniae ATCC 43816 by broth microdilution method; assay type: functional; conditions: Klebsiella pneumoniae, ATCC 43816; read-out: MIC
Outline: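 Broth microdilution MIC per CLSI M07-A10, with inoculum prepared by direct colony suspension. Reference strains were from ATCC and NCTC.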

Compound	MIC [1]	IC50 ([2]; Escherichia coli)	MIC [3]	IC50 [2]
CC(C)[C@H](NC(=O)[C@@H](NC(=O)[C@@H](N)CCCCN)[C@@H](O)CN)C(=O)NCC(=O)N[C@H](CCCN)C(=O)N1CCC[C@H]1C(=O)N[C@@H](Cc1cnc[nH]1)C(=O)N[C@@H](CCCCN)C(=O)N/C(=C\CCNC(=N)N)C(=O)N[C@@H](CCCCN)C(=O)NCCCCN (H-K[Dab(3S-OH)]VG[dOrn]PHK[ΔZArg]K-{NH(CH2)4NH2})	4 µg/mL (≈ 3.21 µM)	0.8 µM	2 µg/mL (≈ 1.6 µM)	
CC[C@H](NC(=O)[C@@H](NC(=O)[C@@H](N)CCCCN)[C@@H](O)CN)C(=O)NCC(=O)N[C@H](CCCN)C(=O)N1CCC[C@H]1C(=O)N[C@@H](Cc1cnc[nH]1)C(=O)N[C@@H](CCCCN)C(=O)N/C(=C\CCNC(=N)N)C(=O)N[C@@H](CCCCN)C(=O)NCCCCN (H-K[Dab(3S-OH)][Abu]G[dOrn]PHK[ΔZArg]K-{NH(CH2)4NH2})	4 µg/mL (≈ 3.24 µM)	0.73 µM	4 µg/mL (≈ 3.24 µM)	
C[C@H](NC(=O)[C@@H](CCCN)NC(=O)CNC(=O)[C@@H](NC(=O)[C@@H](NC(=O)[C@@H](N)CCCCN)[C@@H](O)CN)[C@@H](O)CN)C(=O)N[C@@H](Cc1cnc[nH]1)C(=O)N[C@@H](CCCCN)C(=O)N/C(=C\CCNC(=N)N)C(=O)N[C@@H](CCCCN)C(=O)NCCCCN (H-K[Dab(3S-OH)][Dab(3S-OH)]G[dOrn]AHK[ΔZArg]K-{NH(CH2)4NH2})	16 µg/mL (≈ 12.9 µM)	2.41 µM	32 µg/mL (≈ 25.8 µM)	
C[C@H](NC(=O)[C@@H]1CCCN1C(=O)[C@@H](CCCN)NC(=O)CNC(=O)[C@@H](NC(=O)[C@@H](NC(=O)[C@@H](N)CCCCN)[C@@H](O)CN)[C@@H](O)CN)C(=O)N[C@@H](CCCCN)C(=O)N/C(=C\CCNC(=N)N)C(=O)N[C@@H](CCCCN)C(=O)NCCCCN (H-K[Dab(3S-OH)][Dab(3S-OH)]G[dOrn]PAK[ΔZArg]K-{NH(CH2)4NH2})	8 µg/mL (≈ 6.68 µM)	0.39 µM	8 µg/mL (≈ 6.68 µM)	
C[C@H](NC(=O)[C@H](CCCCN)NC(=O)[C@H](Cc1cnc[nH]1)NC(=O)[C@@H]1CCCN1C(=O)[C@@H](CCCN)NC(=O)CNC(=O)[C@@H](NC(=O)[C@@H](NC(=O)[C@@H](N)CCCCN)[C@@H](O)CN)[C@@H](O)CN)C(=O)N[C@@H](CCCCN)C(=O)NCCCCN (H-K[Dab(3S-OH)][Dab(3S-OH)]G[dOrn]PHKAK-{NH(CH2)4NH2})	> 64 µg/mL	2.4 µM	64 µg/mL (≈ 54.2 µM)	
N=C(N)NCCC[C@H](NC(=O)[C@H](CCCCN)NC(=O)[C@H](Cc1cnc[nH]1)NC(=O)[C@@H]1CCCN1C(=O)[C@@H](CCCN)NC(=O)CNC(=O)[C@@H](NC(=O)[C@@H](NC(=O)[C@@H](N)CCCCN)[C@@H](O)CN)[C@@H](O)CN)C(=O)N[C@@H](CCCCN)C(=O)NCCCCN (H-K[Dab(3S-OH)][Dab(3S-OH)]G[dOrn]PHKRK-{NH(CH2)4NH2})	32 µg/mL (≈ 25.3 µM)	1.53 µM	8 µg/mL (≈ 6.32 µM)	
N=C(N)NCCC[C@@H](NC(=O)[C@H](CCCCN)NC(=O)[C@H](Cc1cnc[nH]1)NC(=O)[C@@H]1CCCN1C(=O)[C@@H](CCCN)NC(=O)CNC(=O)[C@@H](NC(=O)[C@@H](NC(=O)[C@@H](N)CCCCN)[C@@H](O)CN)[C@@H](O)CN)C(=O)N[C@@H](CCCCN)C(=O)NCCCCN (H-K[Dab(3S-OH)][Dab(3S-OH)]G[dOrn]PHK[dR]K-{NH(CH2)4NH2})	16 µg/mL (≈ 12.6 µM)	0.98 µM	16 µg/mL (≈ 12.6 µM)	
N=C(N)NCC/C=C(\NC(=O)[C@H](CCCCN)NC(=O)[C@H](Cc1cnc[nH]1)NC(=O)[C@@H]1CCCN1C(=O)[C@@H](CCCN)NC(=O)CNC(=O)[C@@H](NC(=O)[C@@H](NC(=O)[C@@H](N)CCCCN)[C@@H](O)CN)[C@@H](O)CN)C(=O)O (H-K[Dab(3S-OH)][Dab(3S-OH)]G[dOrn]PHK[ΔZArg]-OH)	16 µg/mL (≈ 15 µM)	0.43 µM	4 µg/mL (≈ 3.75 µM)	
C[C@H](NC(=O)/C(=C/CCNC(=N)N)NC(=O)[C@H](CCCCN)NC(=O)[C@H](Cc1cnc[nH]1)NC(=O)[C@@H]1CCCN1C(=O)[C@@H](CCCN)NC(=O)CNC(=O)[C@@H](NC(=O)[C@@H](NC(=O)[C@@H](N)CCCCN)[C@@H](O)CN)[C@@H](O)CN)C(=O)NCCCCN (H-K[Dab(3S-OH)][Dab(3S-OH)]G[dOrn]PHK[ΔZArg]A-{NH(CH2)4NH2})	8 µg/mL (≈ 6.63 µM)	1.04 µM	8 µg/mL (≈ 6.63 µM)	
O=C(N[C@H](CO)[C@H](O)c1ccc([N+](=O)[O-])cc1)C(Cl)Cl [CHLORAMPHENICOL]		7.74 µM		
CC[C@H]1OC(=O)[C@H](C)[C@@H](O[C@H]2C[C@@](C)(OC)[C@@H](O)[C@H](C)O2)[C@H](C)[C@@H](O[C@@H]2O[C@H](C)C[C@H](N(C)C)[C@H]2O)[C@](C)(O)C[C@@H](C)C(=O)[C@H](C)[C@@H](O)[C@]1(C)O [ERYTHROMYCIN]		2.12 µM		
CN[C@@H]1[C@H](O)[C@H](NC)[C@H]2O[C@@]3(O)C(=O)C[C@@H](C)O[C@H]3O[C@@H]2[C@H]1O [SPECTINOMYCIN]		0.99 µM		
GENTAMICIN				0.31 µM
